The record followed here is ChEMBL document CHEMBL1123033, “Synthesis and antiherpes simplex virus activity of 9-[(1,3-dihydroxy-2-propylthio)methyl]guanine” (1985).

Each structure is given as a SMILES string. The source made the active and inactive calls. The calls are words filed in the database; no cut-off is given here. Bounds are passed on as bounds.

In one assay the test system is Human alphaherpesvirus 1. Put plainly: In vitro antiviral and anticellular activity was evaluated against herpes simplex virus HSV-1 (F strain) in vero cells tissue culture. The assay is classed as functional. Conditions: Human alphaherpesvirus 1, Vero; read-out: ID50 (the source's name). In outline:
(§1)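 Plaque reduction assay in Vero cells infected with HSV; cells exposed to the nucleoside analogue. ID50 is the dose giving a 50% drop in plaque count relative to untreated controls.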

The test system of assay [1] is Mus musculus. Put plainly: Mean survival time of HSV-2 induced mortality in mice was determined when the 30 mg/Kg of compound was administered subcutaneously; NS means not significant. The assay is classed as functional, organism-based. The gist of the method:
(§2)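 Mice (female Swiss-Webster, ~20 g) challenged intraperitoneally with 5 × 10^4 PFU HSV-2 strain G (~10 LD50); subcutaneous dosing once daily for 4 days, first dose 24 h after infection, with a saline group run alongside. Mean survival time in days ± standard deviation; probability by Mann-Whitney u-test.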

The test system of assay [2] is Mus musculus. Put plainly: Effect of subcutaneous dose at 10 mg/kg on HSV-2 induced mortality in mice. The assay is classed as functional. The gist of the method: (§3)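 Female Swiss-Webster mice (~20 g) infected intraperitoneally with 5 × 10^4 PFU HSV-2 strain G (~10 LD50), then dosed subcutaneously once daily (24-h intervals) for 4 days starting 24 h post-infection, with a saline group run alongside. Read-out is survivors/total (15–16 mice per group) with percent survivors; probability by Fisher exact test.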

The test system of assay [3] is Mus musculus. Put plainly: Effect of subcutaneous dose at 30 mg/kg on HSV-2 induced mortality in mice; 2/16. The format is functional. The gist of the method:
as §3

A further assay concerns Vero. The experiment in a line: In vitro antiviral and anticellular activity was evaluated against vero cells in tissue culture. The format is functional. Conditions: Chlorocebus sabaeus, read-out: ID50 (the source's name). The gist of the method:
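Anticellular activity measured by cell proliferation assay in uninfected Vero cells.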

For assay [4], the system named is Mus musculus. The experiment in a line: (§4) Mean survival time of HSV-2 induced mortality in mice was determined when the 10 mg/Kg of compound was administered subcutaneously. The assay is classed as functional, organism-based. The gist of the method:
as §2

Assay [5] concerns Mus musculus. Put plainly: Effect of subcutaneous dose at 10 mg/kg on HSV-2 induced mortality in mice; 1/16. The assay is classed as functional. The gist of the method:
as §3

Assay [6] concerns Mus musculus. Put plainly: Effect of subcutaneous dose at 100 mg/kg on HSV-2 induced mortality in mice; 8/15. The format is functional. The gist of the method:
as §3

Another assay concerns Human betaherpesvirus 5. Put plainly: In vitro antiviral and anticellular activity was evaluated against human cytomegalovirus (HCMV AD 169) in […]. The assay is classed as functional. Conditions: read-out: ID50 (the source's name). In outline: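 Plaque reduction assay in MRC-5 cells infected with HCMV and treated with the nucleoside analogue. ID50 is the dose cutting plaque numbers by 50% versus untreated controls.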

Assay [7] deals with Human alphaherpesvirus 2. The experiment in a line: In vitro antiviral and anticellular activity was evaluated against herpes simplex virus HSV-2 (G strain) in vero (HSV-2 G ) cells. The assay is classed as functional. Conditions: Human alphaherpesvirus 2, Vero; read-out: ID50 (the source's name). The gist of the method: as §1
For assay [8], the system named is Mus musculus. Put plainly: Effect of subcutaneous dose at 30 mg/kg on HSV-2 induced mortality in mice. The assay is classed as functional. The gist of the method: as §3
For assay [9], the system named is Human alphaherpesvirus 2. The experiment in a line: In vitro antiviral and anticellular activity was evaluated against herpes simplex virus HSV-2 (G strain) in vero cells. The assay is classed as functional. Conditions: Human alphaherpesvirus 2, Vero; read-out: ID50 (the source's name). The gist of the method:
as §1

The test system of assay [10] is Mus musculus. The experiment in a line: Effect of subcutaneous dose at 3 mg/kg on HSV-2 induced mortality in mice; 4/16. The assay is classed as functional. The gist of the method: as §3
Assay [11] concerns Mus musculus. The description is as §4. The format is functional. In outline:
as §2

In assay [12] the test system is Mus musculus. The experiment in a line: Effect of subcutaneous dose at 3 mg/kg on HSV-2 induced mortality in mice. The assay is classed as functional. The gist of the method: as §3
The test system of assay [13] is Mus musculus. Put plainly: Effect of subcutaneous dose at 30 mg/kg on HSV-2 induced mortality in mice; 12/16. The assay is classed as functional. In outline: as §3
The test system of assay [14] is Mus musculus. Put plainly: Effect of subcutaneous dose at 10 mg/kg on HSV-2 induced mortality in mice; 7/16. The assay is classed as functional. The gist of the method:
as §3

Assay [15] relates to Mus musculus. The experiment in a line: Effect of subcutaneous dose at 30 mg/kg on HSV-2 induced mortality in mice(value in parentheses denotes probability. The format is functional. In outline: as §3
Assay [16] has as its system Mus musculus. The experiment in a line: Mean survival time of HSV-2 induced mortality in mice was determined when the 3 mg/Kg of compound was administered subcutaneously; NS means not significant. The assay is classed as functional, organism-based. The gist of the method: as §2

As for `Nc1nc(O)c2ncn(C[S+]([O-])C(CO)CO)c2n1` (centres undefined), the IC50 in the assay on Human alphaherpesvirus 1 was 25000 nM.

For `Nc1nc(O)c2ncn(CSC(CO)CO)c2n1`, the Mean survival time result in the assay on Mus musculus [1] and with Mus musculus [4] was “inactive” each time. The values for the Mean survival time in the assay on Mus musculus [2] and in the assay with Mus musculus [8] were 9.7 days and 9.4 days, respectively. Also, the Survivors is given as 2 in the assay on Mus musculus [3], 1 with Mus musculus [5] and 8 in the assay on Mus musculus [6]. The IC50 in the assay on Vero came to 900 µM; in the assay on Human alphaherpesvirus 1, 900 nM; in the assay with Human betaherpesvirus 5 it was 80 µM; with Human alphaherpesvirus 2 [7], 8 µM.

Take `Nc1nc(O)c2ncn(CS(=O)(=O)C(CO)CO)c2n1`: the IC50 in the assay with Human alphaherpesvirus 1 was 40000 nM.

Turning to `Nc1nc2c(ncn2COCCO)c(=O)[nH]1` [ACYCLOVIR], the IC50 is 1500 nM with Human alphaherpesvirus 2 [9], 1100 µM in the assay with Vero, 400 nM in the assay on Human alphaherpesvirus 1 and 100 µM with Human betaherpesvirus 5.

On to `Nc1nc2c(ncn2COC(CO)CO)c(=O)[nH]1` [GANCICLOVIR], for which the IC50 in the assay with Human alphaherpesvirus 2 [9] is 1300 nM; with Vero it was 500 µM; with Human alphaherpesvirus 1, 300 nM; with Human betaherpesvirus 5, 6 µM. In addition, the Survivors in the assay with Mus musculus [10] stood at 4; in the assay on Mus musculus [13], 12; with Mus musculus [14], 7. The Mean survival time in the assay with Mus musculus [11] is below 0.001; with Mus musculus [2], 12.4 days; in the assay with Mus musculus [12] it was 11.2 days; in the assay on Mus musculus [15], 13.8 days. For the same compound, in the assay with Mus musculus [16], the Mean survival time entry is “inactive”.
